For data set [1], the target named is T1, Sphingosine 1-phosphate receptor 1 (Homo sapiens, UniProt P21453). Put plainly: Agonist activity at human S1P1 receptor assessed as cAMP accumulation by HTRF assay relative to S1P. It counts as functional. The essentials: (§1)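 HTRF cyclase (cAMP) functional assay at S1P1 of each species; EC50 taken as mean of three or more replicates; efficacy given as % agonism relative to S1P.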
In general terms: Cyclic AMP is a second messenger, typically raised through Gs and lowered through Gi signalling.

Data set [2] deals with T1, Sphingosine 1-phosphate receptor 1. Put plainly: Agonist activity at human S1P1 receptor assessed as cAMP accumulation by HTRF assay. It counts as functional. The essentials: as §1
For data set [3], the system named is Rattus norvegicus. Description: Reduction in ankle diameter in Lewis rat collagen-induced arthritis model at 0.075 mg/kg, po qd measured on day 17 (reference value: +/- inches). It counts as functional. The method, boiled down:
(§2)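 Female Lewis rats with collagen-induced arthritis, prophylactic daily oral dosing; ankle diameter (inches) and body weight recorded at day 17 end point; mean ± SEM.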

Data set [4] has as its system Rattus norvegicus. Description: Induction of body weight regain in Lewis rat collagen-induced arthritis model at 0.075 mg/kg, po qd measured on day 17 (reference value: 160.3 +/- 2.3 g). It counts as functional.
Data set [5] is described as follows: Activation of Inward rectifier potassium channel in human atrial myocytes. It counts as cell-based. As to conditions: Cardiac atrium. The method, boiled down:
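In vitro activation of the inward-rectifying potassium channel (IKACh) in human atrial myocytes, run alongside S1P as reference agonist; potency expressed as EC50.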

Data set [6] can be described thus: Half life in rat liver microsomes. It counts as ADME. The method, boiled down:
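Stability on incubation with liver microsomes of each species; half-life reported.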
On the technique in general: Microsomes from liver hold many membrane-bound enzymes, among them those of drug oxidation.

Data set [7] concerns Rattus norvegicus. Put plainly: Induction of body weight regain in Lewis rat collagen-induced arthritis model at 1 mg/kg, po qd measured on day 17 (reference value: 160.3 +/- 2.3 g). It counts as functional.
The test system of the next data set is Mus musculus. Put plainly: Reduction in disease severity in C57Bl/6 mouse experimental autoimmune encephalomyelitis model of multiple sclerosis at 1 mg/kg dosed once daily beginning on day 18 and continued to day 37. Details: dose 1 mg/kg. It counts as functional, organism-based. The essentials: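 Female C57Bl/6 mice with MOG35–55-induced EAE; once-daily treatment started day 18 after severe disease onset and continued to day 37; vehicle 0.5% methylcellulose; clinical scoring.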

The test system of data set [8] is Rattus norvegicus. Put plainly: Reduction in ankle diameter in Lewis rat collagen-induced arthritis model at 1 mg/kg, po qd measured on day 17 (reference value: +/- inches). It counts as functional. The essentials:
as §2

Active and inactive are the calls of the source. The rule behind the calls is not given here.

T1 sequence (P21453 whole entry): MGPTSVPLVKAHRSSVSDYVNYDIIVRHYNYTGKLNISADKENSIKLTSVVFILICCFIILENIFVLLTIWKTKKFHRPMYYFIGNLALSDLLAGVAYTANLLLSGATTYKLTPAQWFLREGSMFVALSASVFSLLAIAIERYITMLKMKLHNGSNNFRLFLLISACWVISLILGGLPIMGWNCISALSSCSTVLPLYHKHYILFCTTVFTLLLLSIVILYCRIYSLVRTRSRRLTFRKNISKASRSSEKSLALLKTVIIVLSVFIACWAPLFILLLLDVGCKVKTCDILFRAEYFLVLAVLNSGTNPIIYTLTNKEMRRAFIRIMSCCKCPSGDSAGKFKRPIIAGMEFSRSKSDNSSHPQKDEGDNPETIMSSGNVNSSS

In the case of `CC(C)(C)Cc1ccc(COc2ccc3[nH]c4c(c3c2)CCC4CC(=O)O)cc1C(F)(F)F` (racemic), the Emax in data set [1] is 112%. Further, the EC50 in data set [2] came out at 55.8 nM.
Regarding `O=C(O)CC1CCc2c1[nH]c1ccc(OCc3cc(C(F)(F)F)cc(C(F)(F)F)c3)cc21` (racemic), the Emax in data set [1] stood at 98%.
`N#Cc1cc(COc2ccc3[nH]c4c(c3c2)CCC4CC(=O)O)ccc1OC(F)(F)F` (racemic): the maximal effect (Emax) in data set [1] was 109%. In addition, the EC50 in data set [2] is 1.7 nM.
For `O=C(O)CC1CCc2c1[nH]c1ccc(OCc3ccc(C4CC4)c(C(F)(F)F)c3)cc21` (racemic) the same measures were 118% and 3.68 nM.
Consider `CN(Cc1cnc2nc(N)nc(N)c2n1)c1ccc(C(=O)N[C@@H](CCC(=O)O)C(=O)O)cc1` [METHOTREXATE], for which the Activity with Rattus norvegicus [3] worked out at 0.2795 inches; in the data set on Rattus norvegicus [4] it was 181.7 g.
Consider `CCCCCCCCCCCCC/C=C/[C@@H](O)[C@@H](N)COP(=O)(O)O`, for which the EC50 turned out to be 2.1 nM in data set [5] and 0.062 nM in data set [2].
For `N#Cc1cc(COc2ccc3[nH]c4c(c3c2)CCC4CC(=O)O)cc(OC(F)(F)F)c1` (racemic), the Emax in data set [1] was 90%.
Turning to `N#Cc1cc(COc2ccc3[nH]c4c(c3c2)CCC4CC(=O)O)ccc1C1CCCCC1` (racemic), the Emax in data set [1] amounted to 98%. For the same compound, the EC50 in data set [2] is 0.087 nM.
As for `O=C(O)C[C@@H]1CCc2c1[nH]c1ccc(OCc3ccc(C4CCCC4)c(C(F)(F)F)c3)cc21`, the Emax in data set [1] came out at 103%. The EC50 in data set [2] came out at 0.09 nM. Moreover, in data set [6], the half-life came to 9 min.
On to `O=C(O)CC1CCc2c1[nH]c1ccc(OCc3ccc(C4CCC4)c(C(F)(F)F)c3)cc21` (racemic), for which the Emax in data set [1] came to 109%. In addition, the EC50 in [2] was found to be 0.45 nM.
As to `COc1ccc(COc2ccc3[nH]c4c(c3c2)CCC4CC(=O)O)cc1C#N` (racemic), the Emax in data set [1] is 136%. Moreover, the EC50 in data set [2] came out at 120 nM.
For `O=C(O)CC1CCc2c1[nH]c1ccc(OCc3ccc(Cl)c(C(F)(F)F)c3)cc21` (racemic) the same measures were 117% and 159 nM.
`CC(C)Cc1ccc(COc2ccc3[nH]c4c(c3c2)CCC4CC(=O)O)cc1C(F)(F)F` (racemic): the Emax in [1] amounted to 103%. For the same compound, the EC50 in data set [2] is 0.44 nM.
In the case of `O=C(O)CC1CCc2c1[nH]c1ccc(OCc3ccc(CC4CCCCC4)c(C(F)(F)F)c3)cc21` (racemic), the Emax in data set [1] was 111%. In addition, the EC50 in data set [2] came to 4.58 nM.
For `O=C(O)CC1CCc2c1[nH]c1ccc(OCc3ccc(C4CCCC4)c(C(F)(F)F)c3)cc21` (racemic) the same measures were 104% and 0.073 nM.
In the same order, the values of `O=C(O)CC1CCc2c1[nH]c1ccc(OCc3ccc(C4CCCCC4)c(C(F)(F)F)c3)cc21` (racemic) are 96% and 0.077 nM.
In the same order, the values of `N#Cc1ccc(COc2ccc3[nH]c4c(c3c2)CCC4CC(=O)O)cc1C(F)(F)F` (racemic) are 104% and 141 nM.
In the case of `CCCc1ccc(COc2ccc3[nH]c4c(c3c2)CCC4CC(=O)O)cc1C(F)(F)F` (racemic), the maximal effect (Emax) in data set [1] turned out to be 107%. In data set [2], the EC50 came out at 0.49 nM.
Regarding `CCCCCCCCc1ccc(CCC(N)(CO)CO)cc1` [FINGOLIMOD], the results for the Activity in the data set with Rattus norvegicus [7] and in the data set with Rattus norvegicus [8] were 181.9 g and 0.2694 inches, respectively. Further, the result in the data set with Mus musculus was Active.

As usually defined, the Emax is the maximal effect, on the per cent scale that the assay sets. The EC50 is the midpoint of the concentration-response curve. The half-life is how long it takes for the measured level to halve. Lower therefore signals fast loss.

The record behind these values is ChEMBL document CHEMBL3352115, “Discovery of APD334: Design of a Clinical Stage Functional Antagonist of the Sphingosine-1-phosphate-1 Receptor” (ACS Med Chem Lett, 2014).
